According to ChEMBL document CHEMBL3627673, “Modification of cellular DNA by synthetic aziridinomitosenes” (Bioorg Med Chem, 2015):
Calls of active or inactive are those of the source. The calls are words filed in the database; no cut-off is given here.

Legend:
Jurkat [1] = test: Induction of DNA modifying activity in human Jurkat cells assessed as increase in H2O2-induced DNA strand break at 10 uM under aerobic condition by alkaline comet assay in presence of H2O2; assay type: cell-based
Procedure, shortened: (§1)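 Jurkat cells at 1 x 10^5/mL were exposed to drug or PBS for 1 h at 37 °C in 5% CO2 (hypoxic arm in an N2/CO2 chamber). They then received 100 µM H2O2 in PBS for 20 min at 4 °C. Cells were embedded in agarose and lysed overnight, unwound at pH >13 for 20 min, electrophoresed at 20 V for 30 min at 4 °C, and stained with SYBR Green. Tail extent moment (tail length x tail DNA) was measured from ≥50 cells over two experiments.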

Jurkat [2] = test: Induction of DNA modifying activity in human Jurkat cells assessed as tail extent moments at 10 uM under hypoxic condition by alkaline comet assay in presence of 100 uM H2O2; procedure, shortened: as §1
Jurkat [3] = test: Antiproliferative activity against human Jurkat T cells after 48 hrs by resazurin reduction assay; assay type: functional, cell-based
Procedure, shortened: (§2)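 Cells seeded at 8,000/well; adherent lines trypsinized and given 24 h at 37 °C in 5% CO2 before drug, media replaced with drug dilutions or vehicle. Drug exposure 48 h, then 0.1% resazurin added for 4-24 h. Fluorescence 530/590 nm, expressed as % of untreated, and IC50 from log(inhibitor) vs response fit. Mean ± SEM, ≥3 independent experiments, ≥3 wells each.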

Jurkat [4] = test: Antiproliferative activity against human Jurkat T cells in hypoxic condition after 48 hrs by resazurin reduction assay; assay type: functional, cell-based
Procedure, shortened: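 Jurkat cells held in a chamber purged 15 min with 95% N2/5% CO2, sealed, and incubated 1 h at 37 °C. Drug was diluted in N2/CO2-sparged PBS and added, then the chamber was purged again for 15 min and kept sealed at 37 °C for the assay. Resazurin readout was 530/590 nm, with IC50 from log(inhibitor) vs response fit.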

T47D = test: Antiproliferative activity against human T47D cells after 48 hrs by resazurin reduction assay; assay type: functional, cell-based; procedure, shortened: as §2
HL-60 = test: Antiproliferative activity against human HL60 cells after 48 hrs by resazurin reduction assay; assay type: functional, cell-based; conditions: HL-60, 48 h; procedure, shortened: as §2
HepG2 = test: Antiproliferative activity against human HepG2 cells after 48 hrs by resazurin reduction assay; assay type: functional, cell-based; conditions: HepG2, 48 h; procedure, shortened: as §2
Jurkat [5] = test: Induction of DNA modifying activity in human Jurkat cells assessed as increase in DNA-protein crosslink at 100 uM under aerobic condition by K-SDS assay (reference value: 4.5. +/- 1.5%); assay type: cell-based
Procedure, shortened: (§3)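 Jurkat cells (2 x 10^5) treated 1.5 h at 37 °C in complete RPMI-1640, aerobic or in sealed 95% N2/5% CO2 chamber. Lysed in 2% SDS/Tris pH 7.5; KCl precipitation, three 65 °C wash rounds, proteinase K 55 °C 3 h. Protein-linked and free DNA quantified by SYBR Green against standard; %DPC = linked/(linked+free) x100. Mean ± SEM, three experiments (n=9).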

Jurkat [6] = test: Induction of DNA modifying activity in human Jurkat cells assessed as tail extent moments at 10 uM under aerobic condition by alkaline comet assay in presence of 100 uM H2O2; procedure, shortened: as §1
Jurkat [7] = test: Induction of DNA modifying activity in human Jurkat cells assessed as DNA-protein crosslink at 100 uM under hypoxic condition by K-SDS assay; assay type: cell-based; procedure, shortened: as §3
Jurkat [8] = test: Induction of DNA modifying activity in human Jurkat cells assessed as increase in amount of crosslink DNA at 10 uM for 1 hr under aerobic condition by Hoechst-33342 staining based fluorescence assay
Procedure, shortened: (§4)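 Jurkat cells (~5-6 x 10^6) were exposed to drug or PBS for 1 h (aerobic, or in a sealed 95% N2/5% CO2 chamber) before DNA isolation. DNA (3,750 ng) was mixed with Hoechst 33342 in 0.5x TE, ex/em 360/460 nm, read before and after 5 min at 96-98 °C, 5 min ice, and 5 min room temperature. Crosslinked fraction was taken against a dye-only control and converted to crosslinks/fragment = -ln(1-X). Two isolations, each in triplicate.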

[9] = Stability of the compound in DMEM media assessed as compound remaining at 213 uM after 2 hrs by HPLC analysis; assay type: physicochemical; conditions: read-out: Stability
HuT78 = test: Antiproliferative activity against human HUT78 cells after 48 hrs by resazurin reduction assay; assay type: functional, cell-based; conditions: HuT78, 48 h; procedure, shortened: as §2
HeLa = test: Antiproliferative activity against human HeLa cells after 48 hrs by resazurin reduction assay; assay type: functional, cell-based; procedure, shortened: as §2
[10] = Stability of the compound in DMEM media assessed as compound remaining at 213 uM after 0.5 hrs by HPLC analysis; assay type: physicochemical; conditions: read-out: Stability
[11] = Stability of the compound in DMEM media assessed as compound remaining at 213 uM after 1 hr by HPLC analysis; assay type: physicochemical; conditions: read-out: Stability
[12] = Stability of the compound in DMEM media assessed as compound remaining at 213 uM after 1.5 hrs by HPLC analysis; assay type: physicochemical; conditions: read-out: Stability
Jurkat [13] = test: Induction of DNA modifying activity in human Jurkat cells assessed as increase in amount of crosslink DNA at 10 uM for 1 hr under hypoxic condition by Hoechst-33342 staining based fluorescence assay; procedure, shortened: as §4
[14] = Stability of the compound in DMEM media assessed as compound remaining at 250 uM after 5 hrs by HPLC analysis; assay type: physicochemical; conditions: read-out: Stability
Procedure, shortened: (§5)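 Stock in DMSO added to DMEM with 10% FBS and pen/strep to 250 µM final, then filtered. Injected every 15 min onto a phenyl column with detection at 254 and 480 nm. Mobile phase was acetonitrile (A) and pH 7.2 Tris (B) at 1.0 mL/min, 15 min gradient from 30% A to 70% A.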

[15] = Stability of the compound in DMEM media assessed as compound remaining at 250 uM after 7 hrs by HPLC analysis; assay type: physicochemical; conditions: read-out: Stability; procedure, shortened: as §5
[16] = Stability of the compound in DMEM media assessed as compound remaining at 250 uM after 49 hrs by HPLC analysis; assay type: physicochemical; conditions: read-out: Stability; procedure, shortened: as §5
[17] = Stability of the compound in methanol assessed as retention time by HPLC analysis; assay type: physicochemical
[18] = Stability of the compound in DMEM media assessed as compound remaining at 250 uM after 2 hrs by HPLC analysis; assay type: physicochemical; conditions: read-out: Stability; procedure, shortened: as §5

Row | Structure (SMILES) | Activity (Jurkat [1]) | Activity (Jurkat [2]) | IC50 (Jurkat [3]) [nM] | IC50 (Jurkat [4]) [nM] | IC50 (T47D) [nM] | IC50 (HL-60) [nM] | IC50 (HepG2) [nM] | Activity (Jurkat [5]) [%] | Activity (Jurkat [6]) | Activity (Jurkat [7]) | Activity (Jurkat [8]) | IC50 (HuT78) [nM] | IC50 (HeLa) [nM] | Activity (Jurkat [13]) | other results
1 | CN1[C@@H]2c3c(COC(N)=O)c4c(n3C[C@@H]21)C(=O)C=CC4=O (some centres undefined) | Active | 3.6 | 4160 | 3960 | 9290 | 2030 | 7870 | 17 | 0.49 | inactive | Active | 131 | 6210 |  | remaining at 2 h, 213 µM [9]: 8%; remaining at 0.5 h, 213 µM [10]: 50%; remaining at 1 h, 213 µM [11]: 25%; remaining at 1.5 h, 213 µM [12]: 14%
2 | CO[C@@]12[C@H](COC(N)=O)C3=C(C(=O)C(C)=C(N)C3=O)N1C[C@@H]1N[C@@H]12 [MITOMYCIN] |  | 87 | 578 | 303 | 17000 | 410 | 2940 | 7.8 | 96 | inactive | Active | 66 | 1870 | Active | 
3 | CC1=CC(=O)c2c(COC(N)=O)c3n(c2C1=O)C[C@H]1[C@@H]3N1C (some centres undefined) | Active | 0.32 | 8 | 4 | 225 | 30 | 342 | 17 | 0.26 | 41.9% | 0.55 | 24 | 525 | 0.51 | remaining at 5 h, 250 µM [14]: 78%; remaining at 7 h, 250 µM [15]: 72%; remaining at 49 h, 250 µM [16]: 18%; Retention_time [17]: 3.6 min; remaining at 2 h, 250 µM [18]: 89%
